The text below walks through data of paper PMC10935467 (Acta Pharmaceutica Sinica. B, 2023).

In general, IC50 refers to the concentration that inhibits the measured activity by half. The Kd is the concentration at which binding is half-saturated.

Where a SMILES comes first, the peptide text is derived from it. Where no end group is shown, it is not given here. [ ]: non-standard residue; d: D form.

For data set [1], the system named is MC38 tumors in C57BL/6 mice. Briefly: MC38 tumor model, LFOP alone or combined with radiotherapy. The data set is classed as in vivo, mouse. In short, it runs like this:
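In MC38 tumor-bearing C57BL/6 mice, tumors of about 100 mm3 receive local 20 Gy irradiation. Test peptide at 5.8 mg/kg is given starting the same day, with or without irradiation; saline and RT-alone groups are included. Tumor volume (½ × length × width × height) and body weight are recorded every two days for 14 days, and tumors are weighed at the end. n = 5.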

In the next data set the target is hPD-1/hPD-L1 (Homo sapiens, UniProt Q9NZQ7). Briefly: Blocking assay of hPD-1/hPD-L1 interaction. The data set is classed as binding. The conditions noted are these: 100 μmol/L, n = 3, compared with OPBP-1(8–12).
hPD-1/hPD-L1, sequence (Q9NZQ7 19-239 limits assumed): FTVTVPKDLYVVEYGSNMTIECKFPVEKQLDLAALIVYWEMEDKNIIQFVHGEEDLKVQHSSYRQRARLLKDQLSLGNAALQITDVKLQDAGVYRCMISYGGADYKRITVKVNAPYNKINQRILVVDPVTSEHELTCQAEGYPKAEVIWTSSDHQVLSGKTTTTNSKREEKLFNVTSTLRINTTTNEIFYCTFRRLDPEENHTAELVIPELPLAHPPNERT
A short description of data set [2]: In vivo toxicity analysis in MC38 tumor-bearing mice. Details: species or system mouse.
Data set [3] deals with H22 tumors in BALB/c mice. The data set can be described thus: H22 tumor model. In kind it is in vivo, mouse. The conditions noted are these: daily for 14 days, LFP-D1 3 mg/kg, LFOP 5.8 mg/kg, n = 5. In short, it runs like this: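 H22 cells (2 × 10^6) are injected subcutaneously into the right flank of six-week-old female BALB/c mice. Dosing is daily once tumors reach about 50 mm3: 3 mg/kg, 2.5 mg/kg, both combined, or 5.8 mg/kg of the fused peptide (equimolar to 3 mg/kg). Tumor volume (½ × length × width × height) and body weight are recorded every two days over 14 days of treatment.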

The target of the next data set is T1, human LAG-3/FGL1 (Homo sapiens, UniProt P18627).
T1 sequence (P18627 23-525): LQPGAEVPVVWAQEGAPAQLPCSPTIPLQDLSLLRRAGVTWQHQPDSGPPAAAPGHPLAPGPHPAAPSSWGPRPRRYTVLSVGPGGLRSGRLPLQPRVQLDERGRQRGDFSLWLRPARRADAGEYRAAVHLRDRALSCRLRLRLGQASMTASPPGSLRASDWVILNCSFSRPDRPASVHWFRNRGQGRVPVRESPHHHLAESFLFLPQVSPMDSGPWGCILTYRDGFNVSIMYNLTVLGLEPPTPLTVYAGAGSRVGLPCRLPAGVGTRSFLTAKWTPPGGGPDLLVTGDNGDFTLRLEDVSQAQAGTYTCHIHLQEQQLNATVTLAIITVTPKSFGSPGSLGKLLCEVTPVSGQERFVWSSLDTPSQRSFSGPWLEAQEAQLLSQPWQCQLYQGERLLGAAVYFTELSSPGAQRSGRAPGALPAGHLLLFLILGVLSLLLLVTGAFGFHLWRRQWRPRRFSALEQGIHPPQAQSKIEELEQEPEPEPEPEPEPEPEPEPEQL
The data set can be described thus: Blocking assay of hLAG-3/hFGL1 interaction on CHO-K1-hLAG-3 cells. The data set is classed as binding. The conditions noted are these: 100 μmol/L, n = 3, compared with LFP-D1. In short, it runs like this:
(§1)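 Cells stably expressing human (CHO-K1-hLAG-3) or mouse (CHO-K1-mLAG-3) LAG-3 are pre-incubated with test peptide at graded concentrations for 30 min at 4 °C. Recombinant FGL1-Fc of the matching species is then added for 30 min at 4 °C, followed by PE anti-human IgG1 (anti-Fc). MFI is read by flow cytometry. Blocking % = (MFI no-peptide control − MFI peptide)/MFI no-peptide control × 100. Cells given only anti-Fc-PE serve as background. IC50 is taken from dose–response curves.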

Another data set has as its target T2, mouse LAG-3/FGL1 (Mus musculus, UniProt Q61790).
T2 sequence (Q61790 24-521): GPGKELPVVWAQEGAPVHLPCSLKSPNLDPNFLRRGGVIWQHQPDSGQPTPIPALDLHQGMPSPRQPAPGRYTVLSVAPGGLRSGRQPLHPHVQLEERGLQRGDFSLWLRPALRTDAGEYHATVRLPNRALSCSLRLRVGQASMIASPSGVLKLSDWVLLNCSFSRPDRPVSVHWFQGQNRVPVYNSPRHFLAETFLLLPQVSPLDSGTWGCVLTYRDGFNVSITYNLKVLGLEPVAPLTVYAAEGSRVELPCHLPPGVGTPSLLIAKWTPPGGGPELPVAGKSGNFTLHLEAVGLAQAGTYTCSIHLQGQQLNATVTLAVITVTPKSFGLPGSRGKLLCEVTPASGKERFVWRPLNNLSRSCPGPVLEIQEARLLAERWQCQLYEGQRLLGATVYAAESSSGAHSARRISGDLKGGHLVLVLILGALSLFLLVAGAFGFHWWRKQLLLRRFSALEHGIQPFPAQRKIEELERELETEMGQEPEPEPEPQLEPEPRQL
Briefly: Blocking assay of mLAG-3/mFGL1 interaction on CHO-K1-mLAG-3 cells. In kind it is binding. In a few lines:
as §1

Another data set concerns the target T3, Human LAG-3-His protein (Homo sapiens, UniProt P18627).
T3 sequence (P18627 23-525): T1 sequence (P18627 23-525)
Briefly: MST binding affinity to hLAG-3. In short, it runs like this: (§2)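 His-tagged LAG-3 (human or mouse) is labeled with RED-tris-NTA 2nd-generation dye. Test peptide is serially diluted in PBST (0.05% Tween-20) and mixed with an equal volume of labeled protein at room temperature for 5 min. Samples are loaded into capillaries for microscale thermophoresis, and KD is fitted from the dose–response curves.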

In another data set the target is T4, mouse LAG-3-His protein (Mus musculus, UniProt Q61790).
T4 sequence (Q61790 24-521): T2 sequence (Q61790 24-521)
The data set can be described thus: MST binding affinity to mLAG-3. In short, it runs like this: as §2

[4] abbreviates: LFP-D1 treatment vs normal saline, n = 5.

As for `CSCC[C@@H](N)C(=O)N[C@@H](Cc1c[nH]cn1)C(=O)N[C@@H](CCCNC(=N)N)C(=O)N1CCC[C@H]1C(=O)N1CCC[C@H]1C(=O)N[C@@H](CO)C(=O)N[C@@H](C(=O)NCC(=O)N[C@@H](CO)C(=O)N[C@H](CCCNC(=N)N)C(=O)N[C@@H](C(=O)N[C@H](Cc1ccc(O)cc1)C(=O)N[C@H](CO)C(=O)N[C@H](Cc1ccccc1)C(=O)O)C(C)C)[C@H](C)O` [LFOP] (H-[dM]HRPPS[dT]GS[dR][dV][dY][dS][dF]-OH; N-terminus and C-terminus assumed), in data set [1] (LFOP 5.8 mg/kg alone, 14 days, n = 5), the “Tumor progression of MC38 tumors” value is “slowed tumor progression”. Besides, the “Tumor growth of MC38 tumors” value in data set [1] (LFOP 5.8 mg/kg combined with RT (local 20 Gy), 14 days, n = 5) was “effectively controlled tumor growth even partial regression”. Also, in data set [1] (treatment with LFOP, data not shown), the Tregs after treatment entry is reported as “decreased”. In addition, the “Blocking efficacy on hPD-1/hPD-L1 interaction” value at hPD-1/hPD-L1 was “in line with its parental peptide”. In addition, the “Histopathology of major organs (H&E staining)” value in data set [2] (heart, liver, spleen, lung, kidney after treatment with LFOP, RT or both) is listed as “no abnormalities”. Further, in data set [2] (normal saline, RT 20 Gy, LFOP 5.8 mg/kg, LFOP + RT, 14 days, n = 5), the “Body weight of the mice among groups at ultimate time” value was “no significant differences”. For the same molecule, in data set [2] (normal saline, RT 20 Gy, LFOP 5.8 mg/kg, LFOP + RT, n = 5), the “ALT and AST levels in serum” value was “indiscriminate”. Also, the “Tumor growth in H22 tumor model” value in data set [3] is “significantly inhibited the tumor growth”. Also, the “Blocking efficacy on hLAG-3/hFGL1 interaction” value at human LAG-3/FGL1 is “in line with its parental peptide”.
On mouse LAG-3/FGL1, `CSCC[C@@H](N)C(=O)N[C@@H](Cc1c[nH]cn1)C(=O)N[C@@H](CCCNC(=N)N)C(=O)N1CCC[C@H]1C(=O)N1CCC[C@H]1C(=O)N[C@@H](CO)C(=O)N[C@@H](C(=O)O)[C@H](C)O` [LFP-D1] (H-[dM]HRPPS[dT]-OH) registered an IC50 of 17.5 ± 2.2 µM. The dissociation constant Kd on Human LAG-3-His protein was found to be 15.7 ± 6.7 µM; on mouse LAG-3-His protein it was 10.9 ± 3.3 µM. The Liver index entry in data set [2] (LFP-D1 treatment vs normal saline, liver weight (mg) to body weight (g), n = 5) was “no significant difference”. Also, the “ALT level in mice serum” value in data set [2] (setting [4]) was “no significant difference”. Also, the “AST level in mice serum” value in data set [2] (setting [4]) was “no significant difference”.
MHRPPST [LFP-6] registered an IC50 against mouse LAG-3/FGL1 of 47.2 ± 2.2 µM. The values for the dissociation constant Kd at Human LAG-3-His protein and at mouse LAG-3-His protein were 16.1 ± 5.5 µM and 14.6 ± 3.3 µM, respectively.
